One may read the Kd as the equilibrium constant for the complex coming apart.

These results are taken from ChEMBL document CHEMBL4334471, “Discovery of 1,8-disubstituted-[1,2,3]triazolo[4,5-c]quinoline derivatives as a new class of Hippo signaling pathway inhibitors” (Bioorg Med Chem Lett, 2019).

Bounds are passed on as bounds.

For experiment [1], the target named is Serine/threonine-protein kinase LATS2 (Homo sapiens, UniProt Q9NRM7). The experiment can be described thus: Binding affinity to wild-type human partial length LATS2 (Q641 to V1088 residues) expressed in mammalian expression system assessed as dissociation constant by Kinomescan method. In short, it runs like this:
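KINOMEscan competition binding assay. Kinase bound at each concentration of test compound was quantified by qPCR and plotted against log10 compound concentration to derive Kd.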

Experiment [2] deals with CDK12/Cyclin K (Homo sapiens) (UniProt O75909+Q9NYV4). The experiment can be described thus: Inhibition of recombinant full length human CDK12/cyclinK assessed as residual activity at 10 uM using RSRSRSRSRSRSR as substrate incubated for 40 mins in presence of [gamma-33ATP] by scintillation counting based radiometry assay relative to control. It counts as protein-complex assay.

Experiment [3] addresses Serine/threonine-protein kinase D2 (Homo sapiens) (UniProt Q9BZL6). The experiment can be described thus: Inhibition of recombinant full-length human PKD2 assessed as residual activity at 10 uM using KKLNRTLSVA as substrate incubated for 40 mins in presence of [gamma33P]ATP by scintillation counting based radiometry assay relative to control.
Experiment [4] deals with Death-associated protein kinase 1 (Homo sapiens) (UniProt P53355). The experiment in a line: Inhibition of recombinant human DAPK1 (1 to 296 residues) assessed as residual activity at 10 uM KKLNRTLSFAEPG as substrate incubated 40 mins in presence of [gamma-33ATP] by scintillation counting based radiometry assay relative to control.
For experiment [5], the system named is Hepatocyte growth factor receptor (Homo sapiens), P08581 [D1228N]. The experiment can be described thus: Inhibition of recombinant human MET A1209G/V1290L/D1246N mutant (974 to end residues) assessed as residual activity at 10 uM using KKKGQEEEYVFIE as substrate incubated for 40 mins in presence of [gamma-33ATP by scintillation counting based radiometry assay relative to control.

In experiment [6] the target is G protein-coupled receptor kinase 5 (Homo sapiens) (UniProt P34947). The experiment can be described thus: Inhibition of recombinant full length human GRK5 assessed as residual activity at 10 uM using casein as substrate at 40 mins in presence of [gamma-33ATP] by scintillation counting based radiometry assay relative to control.
The target in experiment [7] is Serine/threonine-protein kinase Nek2 (Homo sapiens) (UniProt P51955). The experiment in a line: Inhibition of recombinant full-length human NEK2 assessed as residual activity at 10 uM using myelin basic protein as substrate measured after 40 mins in presence of [gamma33P]ATP by scintillation counting based radiometry assay relative to control.
For experiment [8], the target named is CDK9/cyclin T1 (Homo sapiens) (UniProt O60563+P50750). The experiment can be described thus: Inhibition of recombinant full length human CDK9/cyclinT1 assessed as residual activity at 10 uM using KTFCGTPEYLAPE as substrate incubated for 40 mins in presence of [gamma-33ATP] by scintillation counting based radiometry assay relative to control. The format is protein-complex assay.

Experiment [9] deals with Cytoplasmic tyrosine-protein kinase BMX (Homo sapiens) (UniProt P51813). The experiment can be described thus: Inhibition of recombinant full length human BMX assessed as residual activity at 10 uM using poly(Glu, Tyr) 4:1 as substrate incubated for 40 mins in presence of [gamma-33ATP] by scintillation counting based radiometry assay relative to control.
The species named for a further experiment is Mus musculus. The experiment can be described thus: Inhibition of recombinant full length mouse PI3K p110/p85 assessed as residual activity at 10 uM using phosphatidylinositol-4, 5-bisphosphate as substrate incubated for 40 mins in presence of [gamma33P]ATP by scintillation counting based radiometry assay relative to control.
The target in experiment [10] is Serine/threonine-protein kinase PLK2 (Homo sapiens) (UniProt Q9NYY3). The experiment in a line: Inhibition of recombinant human SNK (65 to 409 residues) assessed as residual activity at 10 uM using casein as substrate incubated for 40 mins in presence of [gamma33P]ATP by scintillation counting based radiometry assay relative to control.
In experiment [11] the target is Calcium/calmodulin-dependent protein kinase type 1B (Homo sapiens) (UniProt Q6P2M8). The experiment in a line: Inhibition of recombinant full length human CaMKIbeta assessed as residual activity at 10 uM using KKLRRTLSFAEP as substrate incubated for 40 mins in presence of [gamma-33ATP] by scintillation counting based radiometry assay relative to control.
For experiment [12], the species on record is Homo sapiens. The experiment in a line: Inhibition of recombinant human full length PI3K p110/p65 assessed as residual activity at 10 uM using phosphatidylinositol-4, 5-bisphosphate as substrate incubated for 40 mins in presence of [gamma33P]ATP by scintillation counting based radiometry assay relative to control.
For experiment [13], the target named is ALK tyrosine kinase receptor (Homo sapiens) (UniProt Q9UM73). The experiment in a line: Inhibition of human ALK (1058 to end residues) assessed as residual activity at 10 uM using KKKSPGEYVNIEFG as substrate incubated for 40 mins in presence of [gamma-33ATP] by scintillation counting based radiometry assay relative to control.
Experiment [14] concerns the target Serine/threonine-protein kinase Nek1 (Homo sapiens) (UniProt Q96PY6). The experiment can be described thus: Inhibition of recombinant human NEK1 (1 to 505 residues) assessed as residual activity at 10 uM using RLGRDKYKTLRQI as substrate measured after 40 mins in presence of [gamma33P]ATP by scintillation counting based radiometry assay relative to control.
For experiment [15], the target named is Beta-adrenergic receptor kinase 1 (Homo sapiens) (UniProt P25098). The experiment can be described thus: Inhibition of recombinant full length human GRK2 assessed as residual activity at 10 uM using casein as substrate at 40 mins in presence of [gamma-33ATP] by scintillation counting based radiometry assay relative to control.
For experiment [16], the target named is Fibroblast growth factor receptor 2 (Homo sapiens) (UniProt P21802). The experiment in a line: Inhibition of recombinant human FGFR2 (456 to 770 residues) assessed as residual activity at 10 uM using poly(Glu, Tyr) 4:1 as substrate at 40 mins in presence of [gamma-33ATP] by scintillation counting based radiometry assay relative to control.
Experiment [17] addresses Tyrosine-protein kinase SYK (Homo sapiens) (UniProt P43405). The experiment in a line: Inhibition of recombinant human full length SYK assessed as residual activity at 10 uM using poly(Glu, Tyr) 4:1 as substrate incubated for 40 mins in presence of [gamma33P]ATP by scintillation counting based radiometry assay relative to control.
The species named for experiment [18] is Homo sapiens. The experiment can be described thus: Inhibition of recombinant full length human Aurora A I31F mutant assessed as residual activity at 10 uM using LRRASLG as substrate incubated for 40 mins in presence of [gamma-33ATP] by scintillation counting based radiometry assay relative to control.
Experiment [19] addresses Serine/threonine-protein kinase WNK1 (Homo sapiens) (UniProt Q9H4A3). The experiment in a line: Inhibition of recombinant human WNK1 (1 to 491 residues) assessed as residual activity at 10 uM using myelin basic protein as substrate incubated for 40 mins in presence of [gamma33P]ATP by scintillation counting based radiometry assay relative to control.
For experiment [20], the target named is [Pyruvate dehydrogenase (acetyl-transferring)] kinase isozyme 2, mitochondrial (Homo sapiens) (UniProt Q15119). The experiment in a line: Inhibition of human PDHK2 assessed as residual activity at 10 uM by scintillation counting based radiometry assay relative to control.
Experiment [21] deals with Protein kinase C gamma type (Homo sapiens) (UniProt P05129). The experiment in a line: Inhibition of recombinant full-length human PKCgamma assessed as residual activity at 10 uM using histone H1 as substrate incubated for 40 mins in presence of [gamma33P]ATP by scintillation counting based radiometry assay relative to control.

Chain of Serine/threonine-protein kinase LATS2 (Q9NRM7 whole entry, the tested form may be a part): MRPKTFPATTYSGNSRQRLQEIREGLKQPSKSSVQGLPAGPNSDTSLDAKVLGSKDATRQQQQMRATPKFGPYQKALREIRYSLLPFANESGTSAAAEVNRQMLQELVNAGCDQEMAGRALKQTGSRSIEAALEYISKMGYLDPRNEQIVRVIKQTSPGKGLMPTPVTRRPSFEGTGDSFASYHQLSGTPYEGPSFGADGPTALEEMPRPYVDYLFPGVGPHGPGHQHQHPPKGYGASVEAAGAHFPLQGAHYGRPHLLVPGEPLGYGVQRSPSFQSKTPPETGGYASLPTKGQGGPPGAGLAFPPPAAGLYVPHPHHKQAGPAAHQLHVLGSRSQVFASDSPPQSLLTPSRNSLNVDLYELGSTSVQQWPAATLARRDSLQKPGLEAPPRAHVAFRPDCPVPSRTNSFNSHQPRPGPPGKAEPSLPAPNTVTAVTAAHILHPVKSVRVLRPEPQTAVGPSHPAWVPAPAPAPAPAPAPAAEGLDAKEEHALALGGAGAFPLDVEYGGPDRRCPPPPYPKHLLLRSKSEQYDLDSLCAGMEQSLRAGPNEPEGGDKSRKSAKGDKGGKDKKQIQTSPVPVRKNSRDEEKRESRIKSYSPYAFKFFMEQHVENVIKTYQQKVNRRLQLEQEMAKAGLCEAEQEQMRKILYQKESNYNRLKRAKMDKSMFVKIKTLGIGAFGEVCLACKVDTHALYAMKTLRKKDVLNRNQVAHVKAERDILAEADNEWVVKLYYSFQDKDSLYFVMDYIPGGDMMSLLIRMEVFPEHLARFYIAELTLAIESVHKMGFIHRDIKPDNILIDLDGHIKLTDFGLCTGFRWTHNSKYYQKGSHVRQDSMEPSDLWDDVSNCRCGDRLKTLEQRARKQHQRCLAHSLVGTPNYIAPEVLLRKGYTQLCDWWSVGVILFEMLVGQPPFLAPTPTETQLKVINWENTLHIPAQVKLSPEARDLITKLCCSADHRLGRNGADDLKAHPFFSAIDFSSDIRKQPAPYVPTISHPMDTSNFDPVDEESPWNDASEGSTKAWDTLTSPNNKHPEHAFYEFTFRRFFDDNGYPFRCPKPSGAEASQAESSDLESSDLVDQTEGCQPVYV
Chain of Serine/threonine-protein kinase WNK1 (Homo sapiens) (Q9H4A3 whole entry, looked up, the tested form may be a part): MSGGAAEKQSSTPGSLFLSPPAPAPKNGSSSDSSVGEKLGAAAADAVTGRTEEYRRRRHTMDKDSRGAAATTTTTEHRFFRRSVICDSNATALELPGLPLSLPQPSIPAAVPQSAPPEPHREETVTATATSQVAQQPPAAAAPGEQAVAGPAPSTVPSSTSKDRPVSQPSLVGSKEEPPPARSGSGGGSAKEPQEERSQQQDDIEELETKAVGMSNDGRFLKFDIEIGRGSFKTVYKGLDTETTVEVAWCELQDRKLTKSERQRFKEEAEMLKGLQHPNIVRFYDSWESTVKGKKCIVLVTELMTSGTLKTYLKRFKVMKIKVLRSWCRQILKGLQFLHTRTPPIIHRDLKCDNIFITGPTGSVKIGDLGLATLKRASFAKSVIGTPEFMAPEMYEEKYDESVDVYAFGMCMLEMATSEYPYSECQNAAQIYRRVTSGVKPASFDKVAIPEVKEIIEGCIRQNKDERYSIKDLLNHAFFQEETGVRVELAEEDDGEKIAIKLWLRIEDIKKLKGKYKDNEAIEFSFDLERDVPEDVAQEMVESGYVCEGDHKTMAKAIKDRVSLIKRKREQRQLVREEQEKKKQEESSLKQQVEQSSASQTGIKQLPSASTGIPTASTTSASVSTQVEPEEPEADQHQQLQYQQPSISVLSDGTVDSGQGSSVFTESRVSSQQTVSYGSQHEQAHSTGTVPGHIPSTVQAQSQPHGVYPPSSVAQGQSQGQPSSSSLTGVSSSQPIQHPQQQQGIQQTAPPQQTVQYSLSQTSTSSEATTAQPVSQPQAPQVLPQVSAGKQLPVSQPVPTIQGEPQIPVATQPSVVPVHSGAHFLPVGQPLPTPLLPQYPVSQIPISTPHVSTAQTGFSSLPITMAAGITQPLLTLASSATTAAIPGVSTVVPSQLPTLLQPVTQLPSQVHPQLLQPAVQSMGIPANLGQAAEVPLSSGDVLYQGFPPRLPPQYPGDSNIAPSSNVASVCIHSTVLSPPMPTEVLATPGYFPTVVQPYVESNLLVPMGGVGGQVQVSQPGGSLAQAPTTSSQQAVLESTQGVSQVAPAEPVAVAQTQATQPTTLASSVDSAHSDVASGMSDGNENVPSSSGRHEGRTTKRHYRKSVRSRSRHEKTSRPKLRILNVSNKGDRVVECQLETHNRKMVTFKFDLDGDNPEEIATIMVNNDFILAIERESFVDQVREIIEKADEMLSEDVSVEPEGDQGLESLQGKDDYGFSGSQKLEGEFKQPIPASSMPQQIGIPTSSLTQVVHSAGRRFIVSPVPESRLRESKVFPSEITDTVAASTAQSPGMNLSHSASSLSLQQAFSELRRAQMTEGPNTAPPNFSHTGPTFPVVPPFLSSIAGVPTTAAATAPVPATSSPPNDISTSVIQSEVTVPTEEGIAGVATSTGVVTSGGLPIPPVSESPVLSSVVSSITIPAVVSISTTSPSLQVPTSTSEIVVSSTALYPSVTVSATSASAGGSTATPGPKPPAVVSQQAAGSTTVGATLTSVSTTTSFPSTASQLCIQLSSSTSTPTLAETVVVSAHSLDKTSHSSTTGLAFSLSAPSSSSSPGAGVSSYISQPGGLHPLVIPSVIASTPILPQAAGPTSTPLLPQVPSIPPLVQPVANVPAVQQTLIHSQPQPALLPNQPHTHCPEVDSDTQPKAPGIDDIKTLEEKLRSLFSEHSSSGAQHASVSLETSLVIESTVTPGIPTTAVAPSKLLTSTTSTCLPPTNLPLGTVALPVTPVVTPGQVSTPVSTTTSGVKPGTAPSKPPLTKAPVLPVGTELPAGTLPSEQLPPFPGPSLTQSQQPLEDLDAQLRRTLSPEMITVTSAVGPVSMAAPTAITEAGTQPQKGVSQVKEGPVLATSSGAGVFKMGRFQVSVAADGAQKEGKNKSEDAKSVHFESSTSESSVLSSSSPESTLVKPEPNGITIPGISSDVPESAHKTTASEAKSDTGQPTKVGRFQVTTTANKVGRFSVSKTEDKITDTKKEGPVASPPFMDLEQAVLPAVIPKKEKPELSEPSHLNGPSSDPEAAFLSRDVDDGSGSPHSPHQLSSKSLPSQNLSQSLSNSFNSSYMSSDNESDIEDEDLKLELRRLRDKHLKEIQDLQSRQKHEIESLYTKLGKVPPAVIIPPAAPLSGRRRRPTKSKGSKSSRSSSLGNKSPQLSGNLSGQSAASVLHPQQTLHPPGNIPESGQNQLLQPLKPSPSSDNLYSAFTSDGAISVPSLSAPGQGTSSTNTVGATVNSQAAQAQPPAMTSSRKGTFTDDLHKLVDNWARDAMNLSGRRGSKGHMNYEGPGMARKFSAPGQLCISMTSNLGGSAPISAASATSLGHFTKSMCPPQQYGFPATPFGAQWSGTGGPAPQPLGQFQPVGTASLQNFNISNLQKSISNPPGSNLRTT
Chain of Serine/threonine-protein kinase D2 (Homo sapiens) (Q9BZL6 whole entry, the tested form may be a part): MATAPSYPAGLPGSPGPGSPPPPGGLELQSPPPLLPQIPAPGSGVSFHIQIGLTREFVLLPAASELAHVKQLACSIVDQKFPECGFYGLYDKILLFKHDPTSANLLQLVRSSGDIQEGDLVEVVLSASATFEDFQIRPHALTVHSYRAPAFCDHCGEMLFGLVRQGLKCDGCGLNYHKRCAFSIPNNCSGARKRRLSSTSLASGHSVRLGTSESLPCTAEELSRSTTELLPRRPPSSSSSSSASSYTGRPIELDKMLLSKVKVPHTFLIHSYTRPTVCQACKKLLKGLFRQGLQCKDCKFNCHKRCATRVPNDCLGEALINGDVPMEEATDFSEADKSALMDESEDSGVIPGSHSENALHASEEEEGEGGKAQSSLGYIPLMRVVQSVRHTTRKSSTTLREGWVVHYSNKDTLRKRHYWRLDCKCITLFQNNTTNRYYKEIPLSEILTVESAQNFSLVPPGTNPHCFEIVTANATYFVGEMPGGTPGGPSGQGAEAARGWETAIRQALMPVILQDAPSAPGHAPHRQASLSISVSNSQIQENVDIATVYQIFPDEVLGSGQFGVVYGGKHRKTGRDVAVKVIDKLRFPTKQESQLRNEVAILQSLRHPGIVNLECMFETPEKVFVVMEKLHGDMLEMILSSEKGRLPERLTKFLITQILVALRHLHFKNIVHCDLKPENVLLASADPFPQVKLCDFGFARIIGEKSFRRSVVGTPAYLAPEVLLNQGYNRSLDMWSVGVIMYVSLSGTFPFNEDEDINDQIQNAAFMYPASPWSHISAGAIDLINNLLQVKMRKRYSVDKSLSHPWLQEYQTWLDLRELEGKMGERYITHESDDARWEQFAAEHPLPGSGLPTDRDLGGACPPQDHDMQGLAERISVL
Chain of Serine/threonine-protein kinase PLK2 (Homo sapiens) (Q9NYY3 whole entry, looked up, the tested form may be a part): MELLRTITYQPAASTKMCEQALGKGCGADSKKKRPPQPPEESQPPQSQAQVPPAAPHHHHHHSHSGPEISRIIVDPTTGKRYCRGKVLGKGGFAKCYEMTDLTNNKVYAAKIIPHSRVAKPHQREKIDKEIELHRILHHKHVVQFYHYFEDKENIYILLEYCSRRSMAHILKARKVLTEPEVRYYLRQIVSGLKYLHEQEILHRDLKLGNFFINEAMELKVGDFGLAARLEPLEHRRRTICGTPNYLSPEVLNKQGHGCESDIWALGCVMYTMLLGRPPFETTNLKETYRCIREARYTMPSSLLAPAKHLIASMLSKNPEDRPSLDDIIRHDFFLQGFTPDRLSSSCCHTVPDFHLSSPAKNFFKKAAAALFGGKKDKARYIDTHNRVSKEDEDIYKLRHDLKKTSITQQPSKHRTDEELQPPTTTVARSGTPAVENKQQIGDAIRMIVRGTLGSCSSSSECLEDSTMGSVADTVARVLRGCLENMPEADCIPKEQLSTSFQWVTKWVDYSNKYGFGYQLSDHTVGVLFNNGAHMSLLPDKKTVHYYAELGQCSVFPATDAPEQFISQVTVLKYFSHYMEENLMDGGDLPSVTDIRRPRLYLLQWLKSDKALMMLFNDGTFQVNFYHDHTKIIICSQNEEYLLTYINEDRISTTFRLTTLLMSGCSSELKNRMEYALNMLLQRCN

Turning to `C[C@@H](c1ccccc1)n1nnc2cnc3ccc(-c4cnc5[nH]ccc5c4)cc3c21`, in experiment [1], the Kd was over 10 µM. The Activity in experiment [2] was 83%; in experiment [3], 65%; in experiment [4] it was 84%; in [5], 55%; in [6] it was 91%; in experiment [7], 75%. In addition, the Activity in experiment [8] was 80%; in experiment [9], 44%; in the experiment listed under Mus musculus it was 4 to 12%; in experiment [10], 90%; in experiment [11], 67%; in the experiment filed under Homo sapiens [12] it was 3%. Besides, the Activity amounted to 28% in [13]; 23% in experiment [14]; 92% in experiment [15]; 32% in [16]; 41% in experiment [17]; 69% in the experiment listed under Homo sapiens [18]. Besides, the results for the Activity in experiment [19], in [20] and in experiment [21] were 86%, 86% and 83%, respectively.
